According to publication PMC8314033 (BioImpacts : BI, 2020):

Tests used:
[1] = tested on: MCF7 (breast cancer cell lines); test: In vitro cell antiproliferative test; format: cell-based, human; details: MCF7, 200 µg/mL, 48 hours
Method in brief: (§1)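 Cells grown in DMEM with 10% heat-inactivated FBS and penicillin-streptomycin, detached with trypsin-EDTA, and counted by trypan blue. Plated at 10 × 10³ cells/well and allowed to attach for 24 h at 37°C, 5% CO2. Exposed 48 h to isolated compounds at 1.8–200 µg/mL final, in triplicate. MTT added at 1 mg/mL final for 4 h, formazan dissolved in DMSO, and A570 read. Survival calculated as a percentage of untreated wells.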

[2] = tested on: 3T3 (non-cancer immortal cell lines); test: In vitro cell antiproliferative test; format: cell-based; details: 3T3, 200 µg/mL, 48 hours
Method in brief: as §1

[3] = Hydroxyl radical scavenging activity; details: 5 minutes, 560 nm; standard ascorbic acid

SMILES | % of cell survival [1] | % of cell survival [2] | Hydroxyl radical scavenging EC50 [3]
CC(C)=CCc1c(O)cc(O)cc1-c1cc2ccc(O)c(CC=C(C)C)c2o1 [Cathafuran B, cathafuran B] | 8.89% | 20.58% | 
Oc1cc(O)cc(-c2cc3ccc(O)cc3o2)c1 [Moracin M] | 16.09% | 21.6% | 
C[C@H]1[C@H](C)CC[C@]2(C(=O)O)CC[C@]3(C)C(=CC[C@@H]4[C@@]5(C)CC[C@H](O)C(C)(C)[C@@H]5CC[C@]43C)[C@H]12 [Ursolic acid, ursolic acid] | 8.46% | 17.58% | 
O=C1O[C@H]([C@@H](O)CO)C(O)=C1O [ascorbic acid] |  |  | 6.58 mg/L
